# Measured values from different studies.
# Compare with care: the assays were run in different laboratories.
# Target: Kappa-type opioid receptor (OPRK1, Homo sapiens, UniProt P41145)
Structure (SMILES),assay,conditions,measurement,value
COc1ccc(C(=O)Nc2ccccc2CCC2CCCCN2C)cc1 (stereo not shown),"ligand displacement, radioligand",,IC50,3600 nM
CCCO[C@@]12Cc3cc(-c4ccccc4)cnc3[C@@H]3Oc4c(O)ccc5c4[C@@]31CCN(CC1CC1)[C@@H]2C5,cell-free assay,,Ki,252 nM
Cc1cc(O)cc(C)c1C[C@H](N)C(=O)N[C@H](C)C(=O)NCC(=O)N[C@@H](Cc1ccc(Cl)cc1)C(=O)N(C)CCC[C@@]1(c2ccc(F)cc2)OCc2cc(C#N)ccc21,cell-free assay,,Ki,37 nM
C[C@H]1[C@H]2Cc3ccc(O)cc3[C@]1(C)CCN2CC1CC1,cell-free assay,,Ki,0.95 nM
COC(=O)C(c1ccccc1)C1CCCCN1 (stereo not shown),"ligand displacement, radioligand",,IC50,6900 nM
Cc1cc(O)cc(C)c1C[C@H](N)C(=O)N1CCc2ccc(Cc3cccc([N+](=O)[O-])c3)cc2C1,"ligand displacement, radioligand",cell membranes,Ki,2.5 nM
Cc1cc(O)cc(C)c1C[C@H](N)C(=O)N1Cc2ccccc2CC1C(=O)NCC(=O)NC(Cc1ccc(Cl)cc1)C(=O)N(C)CCC[C@@]1(c2ccc(F)cc2)OCc2cc(C#N)ccc21 (stereo in doubt),cell-free assay,,Ki,91 nM
COC(=O)/C=C/C(=O)N[C@@H]1CC[C@@]2(O)[C@H]3Cc4ccc(O)c5c4[C@@]2(CCN3CC2CC2)[C@H]1O5,"ligand displacement, radioligand",cell membranes,IC50,7.78 nM
CN[C@]1(c2ccccc2Cl)CCCCC1=O,"ligand displacement, radioligand",,IC50,13000 nM
Cc1ccccc1Cc1ccc2c(c1)CN(C(=O)[C@@H](N)Cc1c(C)cc(O)cc1C)CC2,"ligand displacement, radioligand",cell membranes,Ki,1.2 nM
CC(CCc1ccc(O)cc1)NCCc1ccc(O)c(O)c1 (stereo not shown),"ligand displacement, radioligand",,IC50,5300 nM
Cc1cc(O)cc(C)c1C[C@H](N)C(=O)N1CCc2ccc(Cc3ccc(N)cc3)cc2C1,"ligand displacement, radioligand",cell membranes,Ki,91 nM
COc1ncccc1-c1cnn2ccc(N3CCN(C(=O)OC(C)C)CC3)nc12,cell-free assay,,IC50,> 30000 nM
